How the values were obtained:
Cytochrome P450 3A4 = Cytochrome P450 3A4 (Homo sapiens, UniProt P08684); assay: Inhibition of CYP3A4; assay type: ADME
Cytochrome P450 2D6 = Cytochrome P450 2D6 (Homo sapiens, UniProt P10635); assay: Inhibition of CYP2D6; assay type: ADME
[1] = Oral bioavailability in rat at 10 mg/kg; assay type: ADME, organism-based; settings: in vivo
[2] = Half life in rat at 10 mg/kg, po; assay type: ADME, organism-based; set-up: dose 10 mg/kg, route oral; settings: in vivo
[3] = Clearance in rat at 10 mg/kg, po; assay type: ADME, organism-based; set-up: dose 10 mg/kg, route oral; settings: in vivo
[4] = Clearance in dog at 3 mg/kg, po; assay type: ADME, organism-based, Canis lupus familiaris; set-up: dose 3 mg/kg, route oral; settings: in vivo
[5] = Oral bioavailability in dog at 3 mg/kg; assay type: ADME, organism-based, Canis lupus familiaris; settings: in vivo
[6] = AUC (0 to 24 hrs) in rat at 10 mg/kg, po; assay type: ADME, organism-based; set-up: time < 24 hr, dose 10 mg/kg, route oral; settings: plasma
[7] = Half life in dog at 3 mg/kg, po; assay type: ADME, organism-based, Canis lupus familiaris; set-up: dose 3 mg/kg, route oral; settings: in vivo
[8] = AUC in monkey at 3 mg/kg, po; assay type: ADME, organism-based, Macaca mulatta; set-up: dose 3 mg/kg, route oral; settings: rhesus monkey, plasma
How it was run: (§1)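 Oral dosing of the HCl salt at 3 mpk; plasma AUC reported in µM.h.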

[9] = Half life in monkey at 3 mg/kg, po; assay type: ADME, organism-based, Macaca mulatta; set-up: dose 3 mg/kg, route oral; settings: rhesus monkey, in vivo
[10] = Cytotoxicity against human hepatoma cells after 3 days by MTS assay; assay type: cell-based
How it was run: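 MTS cell proliferation assay on replicon cells handled as in the replicon activity assay (seeded one day before, 0.5% DMSO, 10% FBS, serial dilutions), read 3 days after dosing. CC50 is the concentration giving 50% inhibition relative to vehicle-treated cells.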

[11] = Cytotoxicity against human hepatoma cells assessed as decrease in GADPH RNA level after 3 days by Rt-PCR analysis; assay type: cell-based
[12] = Oral bioavailability in monkey at 3 mg/kg; assay type: ADME, organism-based, Macaca mulatta; settings: rhesus monkey, in vivo
[13] = Cytotoxicity against human hepatoma cells assessed as inhibition of [14C]thymidine incorporation after 3 days by TopCount analysis; assay type: cell-based
How it was run: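 Replicon cells were seeded in scintillating microplates one day before treatment. Compound dilutions in triplicate were added with [methyl-14C]-thymidine (final 0.5 uCi/mL) and incubated 3 days. Incorporated label was counted by scintillation proximity. DNA CC50 is the concentration giving 50% inhibition of thymidine incorporation versus vehicle-treated cells.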

[14] = Drug uptake in rat liver at 10 mg/kg, po at 6 hrs; assay type: ADME, organism-based; set-up: dose 10 mg/kg, route oral; settings: read-out: Drug uptake
How it was run: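 Rats were dosed orally at 10 mpk in 0.4% methylcellulose, n=2. Animals were sacrificed at 6 h, and liver was harvested and processed to measure compound concentration (liver C6 h).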

Cytochrome P450 2C9 = Cytochrome P450 2C9 (Homo sapiens, UniProt P11712); assay: Inhibition of CYP2C9; assay type: ADME
Hepatitis C virus [15] = assay: Antiviral activity against Hepatitis C virus 2a by replicon-based assay; assay type: functional, organism-based, Hepacivirus hominis; settings: genotype 2a
[16] = Clearance in monkey at 3 mg/kg, po; assay type: ADME, organism-based, Macaca mulatta; set-up: dose 3 mg/kg, route oral; settings: rhesus monkey, in vivo
[17] = AUC in dog at 3 mg/kg, po; assay type: ADME, organism-based, Canis lupus familiaris; set-up: dose 3 mg/kg, route oral; settings: plasma; how it was run: as §1
Hepatitis C virus [18] = assay: Antiviral activity against Hepatitis C virus 1a by replicon-based assay; assay type: functional, organism-based, Hepacivirus hominis; settings: subtype 1a
Hepatitis C virus [19] = assay: Antiviral activity against Hepatitis C virus 1b con1 infected in human hepatoma cells assessed as decrease in replicon RNA level after 3 days by RT-PCR analysis; assay type: functional, organism-based, Hepacivirus hominis; settings: genotype 1b Con1, 72 h
How it was run: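 Con1 genotype 1b replicon cells were seeded at 5000 cells/well one day before treatment. Compound in DMSO was added (final 0.5% DMSO, 10% FBS) as 10 serial twofold dilutions in triplicate. Cells were harvested 3 days after dosing. Replicon RNA was quantified by real-time RT-PCR (Taqman), normalized to GAPDH RNA, and EC50 was calculated.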

Cytochrome P450 2D6, sequence (P10635 whole entry): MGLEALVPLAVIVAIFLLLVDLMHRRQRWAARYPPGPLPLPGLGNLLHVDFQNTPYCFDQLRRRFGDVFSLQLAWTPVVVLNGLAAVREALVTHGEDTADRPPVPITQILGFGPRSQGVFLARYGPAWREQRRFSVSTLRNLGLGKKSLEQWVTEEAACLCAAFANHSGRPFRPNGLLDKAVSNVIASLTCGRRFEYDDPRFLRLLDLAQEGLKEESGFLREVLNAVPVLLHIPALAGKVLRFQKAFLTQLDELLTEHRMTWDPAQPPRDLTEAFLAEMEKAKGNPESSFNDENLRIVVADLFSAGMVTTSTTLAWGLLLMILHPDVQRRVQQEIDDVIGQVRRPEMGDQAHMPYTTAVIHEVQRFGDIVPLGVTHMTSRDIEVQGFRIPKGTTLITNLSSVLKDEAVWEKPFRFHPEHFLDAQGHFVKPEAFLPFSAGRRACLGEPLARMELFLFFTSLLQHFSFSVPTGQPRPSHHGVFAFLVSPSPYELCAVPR
Cytochrome P450 3A4, sequence (P08684 whole entry): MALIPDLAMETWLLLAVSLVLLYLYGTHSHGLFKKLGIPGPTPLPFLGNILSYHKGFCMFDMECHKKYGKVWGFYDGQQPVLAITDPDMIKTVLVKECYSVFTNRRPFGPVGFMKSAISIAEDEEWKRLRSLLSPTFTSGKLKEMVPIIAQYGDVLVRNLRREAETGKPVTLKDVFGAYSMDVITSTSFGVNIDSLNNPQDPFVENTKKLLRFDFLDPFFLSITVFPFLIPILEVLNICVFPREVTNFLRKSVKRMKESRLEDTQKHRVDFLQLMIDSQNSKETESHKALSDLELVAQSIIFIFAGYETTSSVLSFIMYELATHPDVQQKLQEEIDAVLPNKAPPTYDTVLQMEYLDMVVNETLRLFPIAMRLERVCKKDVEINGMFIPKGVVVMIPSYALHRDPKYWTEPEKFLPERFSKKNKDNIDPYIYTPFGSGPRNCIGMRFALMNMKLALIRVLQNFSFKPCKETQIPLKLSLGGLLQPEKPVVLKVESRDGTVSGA
Cytochrome P450 2C9, sequence (P11712 whole entry): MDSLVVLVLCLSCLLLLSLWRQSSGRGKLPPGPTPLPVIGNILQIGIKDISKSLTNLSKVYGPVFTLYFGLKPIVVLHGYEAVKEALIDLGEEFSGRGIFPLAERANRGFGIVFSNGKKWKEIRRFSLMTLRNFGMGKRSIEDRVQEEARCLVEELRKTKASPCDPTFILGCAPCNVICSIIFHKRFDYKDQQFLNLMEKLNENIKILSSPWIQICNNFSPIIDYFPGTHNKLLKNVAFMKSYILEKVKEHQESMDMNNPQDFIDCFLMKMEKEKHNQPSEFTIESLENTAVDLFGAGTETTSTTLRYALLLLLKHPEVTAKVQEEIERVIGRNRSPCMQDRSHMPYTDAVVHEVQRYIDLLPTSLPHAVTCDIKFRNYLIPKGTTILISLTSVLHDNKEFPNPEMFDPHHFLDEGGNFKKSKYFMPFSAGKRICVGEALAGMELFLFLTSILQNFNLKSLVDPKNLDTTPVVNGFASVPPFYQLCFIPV

INH (Cytochrome P450 3A4)	INH (Cytochrome P450 2D6)	bioavailability [1]	half-life [2]	CL/F [3]	CL/F [4]	bioavailability [5]	AUC(0-t) at 24 h [6]	half-life [7]	AUC [8]	half-life [9]	bioavailability [12]	concentration at 6 h [14]	INH (Cytochrome P450 2C9)	EC50 (Hepatitis C virus [15])	CL/F [16]	AUC [17]	Structure (SMILES)	CC50 at 72 h [10]	CC50 at 72 h [11]	CC50 at 72 h [13]	also measured
> 20 µM	> 20 µM	18%	5 h	11 mL/min/kg	4.2 mL/min/kg	32%	5.2 µM·h	5.2 h	1.3 µM·h	4.4 h	12%	11000 ng/g	> 20 µM	180 nM	7.2 mL/min/kg	5.1 µM·h	Cc1nc(N[C@H](C)c2ccc(OC(F)(F)F)cc2)nc(N[C@@H]2C[C@H](CO)[C@@H](O)[C@H]2O)c1-c1nc2c(C3CC3)nccc2s1.Cl	> 25000 nM	25000 nM	> 25000 nM	EC50 (Hepatitis C virus [18]): 400 nM; EC50 (Hepatitis C virus [19]): 60 nM
> 20 µM	> 20 µM	15%	2.5 h	40 mL/min/kg	9.8 mL/min/kg	31%	1.1 µM·h	4.2 h	0.3 µM·h	3.3 h	7%	2820 ng/g	> 20 µM	80 nM	20 mL/min/kg	2.9 µM·h	Cc1nc(N[C@H](C)c2ccc(OC(F)(F)F)cc2)nc(N[C@@H]2C[C@H](CO)[C@@H](O)[C@H]2O)c1-c1nc2c(C)nccc2s1.Cl	> 25000 nM	25000 nM	> 25000 nM	EC50 (Hepatitis C virus [18]): 70 nM; EC50 (Hepatitis C virus [19]): 16 nM
